Compound activity as filed in PubChem.
Hits are enriched below; roughly 10% of the tested compounds scored in any of these assays.
L major viab: inhibitors of Leishmania major promastigote growth; inhibition, % at 10 µM; Leishmania major promastigotes, resazurin fluorescence viability; 200,000 tested, 9% active; in the data active = inhibition above about 50%;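 also: promastigotes grown with compound for 44 hours at 28 °C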
Diaph act CS: activates diaphorase or chemically reduces, flagging diaphorase assay artifacts; Diaphorase/resazurin coupled assay, resorufin fluorescence, 16 min; active compounds read high; 1 = vehicle wells, 0 = NADH-free wells; activation factor at 20 µM; 190,000 tested, 0.005% active; AID 1229;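 active = diaphorase activity raised at least twofold by the compound at 20 µM; inactive = activation factor below 2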
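test system = bacterial diaphorase enzyme (C. kluyveri) | quantity = enzyme 0.07 U/mL final | reagent = NADH substrate 0.114 mM plus resazurin dye 0.1 mM, final | incubation = 16 min enzyme reaction, ambient temperature | buffer or medium = HEPES pH 7.4 buffer with MgCl2 and Tween 20 | signal = fluorescence of resorufin, 544 nm excitation, 590 nm emission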
PMI act satM6P: PMI (human) activation, high substrate; 190,000 tested, 0.34% active; coupled PMI enzyme assay, resazurin fluorescence, 20 min; active compounds read high; 1 = untreated enzyme, 0 = substrate-free blank; AID 1216; activation factor at 20 µM;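 active = activation factor of 2 or more at 20 µM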
Target sequence (P34949 whole entry, looked up): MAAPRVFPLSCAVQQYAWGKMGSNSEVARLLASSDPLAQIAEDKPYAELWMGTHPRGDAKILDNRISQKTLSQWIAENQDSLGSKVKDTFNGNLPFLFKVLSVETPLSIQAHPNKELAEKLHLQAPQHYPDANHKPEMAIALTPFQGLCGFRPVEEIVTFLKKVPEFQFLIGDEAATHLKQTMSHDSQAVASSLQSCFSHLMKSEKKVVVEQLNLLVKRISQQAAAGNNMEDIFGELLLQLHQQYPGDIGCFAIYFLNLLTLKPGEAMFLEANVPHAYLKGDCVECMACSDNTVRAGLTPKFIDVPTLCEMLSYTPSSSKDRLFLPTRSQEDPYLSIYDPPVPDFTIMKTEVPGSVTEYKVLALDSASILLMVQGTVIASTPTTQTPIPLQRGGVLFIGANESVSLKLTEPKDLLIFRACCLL
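Test system: Human PMI in coupled enzyme assay | Input: 15 ng/mL PMI | Medium: HEPES-buffered pH 7.4 with magnesium and detergent | Compound: One concentration, 20 µM, in 1% DMSO | Incubation: Enzyme reaction with compound 20 min at room temperature | Detection: Diaphorase-driven resazurin-to-resorufin fluorescence, excitation 544, emission 590 nm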
PMI act: phosphomannose isomerase (human) activation | 190,000 tested, 0.005% active | P34949 | purified human PMI, coupled resazurin fluorescence, 20 min; active compounds read high; 1 = vehicle control, 0 substrate-free wells | activation factor at 20 µM | AID 1214;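 active = activation factor of 2 or more at 20 µM, relative to plate controls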
WT yeast gro inh: growth inhibition of WT yeast, mitochondrial fusion screen | mitochondrial fusion phenotypic screen, WT strain | inhibition, % at 10 µM | 190,000 tested, 2.1% active | AID 1362; in the data active = inhibition above about 58%; tested in S. cerevisiae
* = called active by the depositor; nt = not tested or not shown.

SMILES	L major viab	Diaph act CS	PMI act satM6P	PMI act	WT yeast gro inh
O=C(NCCCn1ccnc1)C(=O)NCC(c1cccnc1)N1CCN(c2ccccc2)CC1 (centres undefined)	33	1	0.9	0.9	0
Cc1ccc(C(=O)Nc2ccccc2Oc2ccccc2)cc1[N+](=O)[O-]	2	0.8	0.9	1	61*
COc1cc2[nH]c3c(N4CCN(c5ccc(Cl)cc5)CC4)ncnc3c2cc1OC	19	0.7	0.9	1	0
CCOC(=O)c1sc2nc3c(SCCC(=O)O)cc(C(=O)c4cc(OC)ccc4O)cn3c(=O)c2c1C	-12	0.7	0.8	1.4	2
Cc1cc(C)nc(-n2nc(C)c3c(C(F)(F)F)cc(=O)[nH]c32)n1	9	1	1	1	-13
CN(C)c1ccc(N=Nc2ccccc2C(=O)OCC(=O)NC2CCCC2)cc1	7	0.9	1	0.9	42
Cc1ccc(Cl)cc1NC(=S)NCc1cccn1C	51*	1	1.2	1	7
CC(C)(C)[C@H]1C=C(C(=O)N2CCN(Cc3ccccc3)CC2)O[C@@H](OCc2ccc(CO)cc2)C1	18	0.6	0.9	0.9	72*
C/C=C(/C)C(=O)OC1c2c(ccc3ccc(=O)oc23)OC(C)(C)C1OC(C)=O (centres undefined)	67*	1	1	1	18
CCSc1nnc(NS(=O)(=O)c2ccc(C)cc2)s1	-4	0.9	1.2	1.2	-18
CCOC(=O)N/N=C\c1ccc([N+](=O)[O-])o1	98*	0.8	1	1	10
CCN(CC)CCOc1ccc2c(c1)C(=NO)c1cc(OCCN(CC)CC)ccc1-2	100*	1.1	1	1.1	-10
O=C(Nc1cccc(C(F)(F)F)c1)c1ccco1	31	0.9	0.9	0.9	10
CC(=O)Cc1nsc(NC(=O)c2cccc(F)c2)n1	-5	1	1.1	1	16
COc1ccc(C(=O)NC(=S)Nc2ccc(CN3CCCCC3)cc2)cc1Cl	99*	1	1	1	8
O=[N+]([O-])c1ccccc1/C=N/Nc1nccnc1Cl	-5	0.9	0.9	1	37
CCC(=O)c1ccc(OCCN2CCOCC2)cc1	-4	0.9	1	0.9	-3
c1ccc(-c2cccc(-c3ccccn3)n2)nc1	100*	0.6	1.1	0.7	7
CCn1c(/C=C/Nc2ccccc2)[n+](CC)c2cc(Cl)c(Cl)cc21	100*	0.8	1	1	41
Cc1ccc(NC(=O)c2ccco2)c(NC(=O)c2cccs2)c1	72*	0.7	0.8	0.8	-5
Clc1cccc(COn2c(-c3ccc(Cl)cc3Cl)nc3ncccc32)c1	100*	0.9	1	1	67*
COc1ccc([N+](=O)[O-])cc1NC(=O)c1ccc(N(Cc2ccccc2Cl)S(C)(=O)=O)cc1	15	0.8	0.8	0.8	-29
O=C(Cc1ccc([N+](=O)[O-])cc1)N/N=C/c1ccc([N+](=O)[O-])o1	100*	1	1	1.3	5
C/C(=N\NC(=O)CSc1ncccn1)c1ccc2c(c1)OCCO2	-8	0.9	0.9	0.9	2
COc1cccc(-c2csc(N3CCN(C(=O)Nc4ccc(Cl)cc4)CC3)n2)c1	29	0.8	1	1	67*
SMILES	L major viab	Diaph act CS	PMI act satM6P	PMI act	WT yeast gro inh
CCN(Cc1ccccc1)C1CCN(Cc2ccc(SC)cc2)CC1	85*	0.9	1.1	1.1	15
NS(=O)(=O)c1ccc(NC(=S)Nc2ccn(Cc3cccc4ccccc34)n2)cc1	5	0.9	1	0.9	16
Clc1cncc(Cl)c1NNc1c2ccccc2nc2ccccc12	25	0.8	2.2*	1.6	83*
COc1ccc(C(=O)C2CCCN(Cc3cccn3-c3cccnc3)C2)cc1OC (centres undefined)	8	0.8	0.8	0.8	-9
CN(C)CCOc1ccc2c(c1)Sc1ccccc1CC2=O	100*	0.7	0.5	0.9	6
O=C(OCc1cc(=O)n2c(n1)sc1ccccc12)c1ccc(O)cc1	59*	0.9	1	0.9	3
O=C1N/C(=C/c2ccc(N3CCCC3)cc2)C(=O)N1c1ccccc1	69*	0.9	0.9	1	-15
CCN(CC)S(=O)(=O)c1cccc(C(=O)Oc2cccc(NC(=O)c3cccs3)c2)c1	4	0.8	0.8	0.8	-13
C=CCc1ccc(OCCOCCOc2cccc3cccnc23)c(OC)c1	0	0.9	1	0.9	-27
S=C(Nc1ccccn1)Nc1ccccc1Cl	22	1	0.9	0.8	18
O=C1NCN(c2ccccc2)C12CCN(CCCC(c1ccc(F)cc1)c1ccc(F)cc1)CC2	101*	1.1	0.9	0.9	73*
Clc1ccc(CN=C(Nc2ccccc2)NC2CCCCC2)cc1	95*	0.9	1	0.9	-1
OCCC1CN(Cc2nc(-c3ccccc3)cs2)CCN1Cc1ccc(F)cc1 (centres undefined)	79*	0.9	1.4	1.4	30
CSCCCNC(=O)c1ccc(OC2CCN(CCc3ccccc3)CC2)cc1	75*	0.8	0.9	0.9	7
CC1=NN(Cc2c(C)nn(Cc3ccccc3)c2C)C(C)(C)C1	-6	0.9	0.9	1.1	-8
CCNc1nc(NCC)n2c(SC(C(=O)Nc3cc(Cl)cc(Cl)c3)c3ccccc3)nnc2n1 (centres undefined)	5	1	0.8	1	-11
O=C(c1ccc2c(c1)OCO2)C1CCCN(Cc2cccn2-c2cccnc2)C1 (centres undefined)	94*	1.1	1	1	9
OC(CCCN1CCCCC1)(c1ccccc1)c1ccccc1	9	0.9	1	1	0
CC1CC(C)CN(c2cc(N(C)CCO)c([N+](=O)[O-])c3nonc23)C1 (centres undefined)	6	1	0.8	1	-6
O=C(/C=C/c1ccco1)Oc1cc(Br)cc(/C=N/NC(=O)c2ccccc2O)c1	99*	0.8	1.2	1.1	23
C/C(=N\NC(=O)C1CCCN(S(=O)(=O)c2ccccc2)C1)c1ccncc1 (centres undefined)	0	0.9	0.9	0.9	5
COc1cccc(C(=O)N2CCC(N3CC(C)OC(C)C3)CC2)c1 (centres undefined)	73*	0.8	1	1	-3
CCSc1nc2ccccc2[nH]1	10	1	1.1	1.1	0
Cc1ncc(CO)c(/C=N/NC(=S)Nc2ccc(Cl)c(Cl)c2)c1O	73*	0.8	1.9	1.6	28
CC(C)SCc1cc(N2CCCC2)nc(-c2ccccc2)n1	16	0.9	1	1.1	58*
